Source: ChEMBL document CHEMBL1152777, “Potent non-benzoquinone ansamycin heat shock protein 90 inhibitors from genetic engineering of Streptomyces hygroscopicus” (J Med Chem, 2009)
Active and inactive are the calls of the source. No cut-off for these calls is given here.

How the values were obtained:
MCF7 [1] = experiment: Cytotoxicity against human MCF7 cells after 72 hrs in presence of NQO1 inhibitor dicoumarol; type: functional, cell-based; settings: MCF7, 72 h
Outline: (§1)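 Viability was read by CellTiter-Glo luminescent assay. Values are means of three independent determinations.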

MCF7 [2] = experiment: Cytotoxicity against human MCF7 cells after 72 hrs; type: functional, cell-based; settings: MCF7, 72 h; outline: as §1
SK-BR-3 [3] = experiment: Cytotoxicity against human SKBR3 cells after 72 hrs in presence of NQO1 inhibitor dicoumarol; type: functional, cell-based; settings: SK-BR-3, 72 h; outline: as §1
SK-OV-3 = experiment: Cytotoxicity against human SKOV3 cells after 72 hrs; type: functional, cell-based; settings: SK-OV-3, 72 h; outline: as §1
SK-BR-3 [4] = experiment: Cytotoxicity against human SKBR3 cells after 72 hrs; type: functional, cell-based; settings: SK-BR-3, 72 h; outline: as §1
HCT-116 = experiment: Cytotoxicity against human HCT116 cells after 72 hrs; type: functional, cell-based; settings: HCT-116, 72 h; outline: as §1
NCI-H596 = experiment: Cytotoxicity against NQ01-deficient human NCI-H596 cells after 72 hrs; type: functional, cell-based; settings: NCI-H596, 72 h; outline: as §1
[5] = Cytotoxicity against NQ01-deficient human MDA468 cells after 72 hrs; type: functional, cell-based; settings: MDA-MB-468, 72 h; outline: as §1
[6] = biological target: T1, Heat shock protein HSP 90-alpha (Homo sapiens, UniProt P07900); experiment: Binding affinity to human recombinant Hsp90alpha N-terminal domain by isothermal titration calorimetry
COLO 205 [7] = experiment: Antitumor activity against human COLO205 tumor bearing mouse assessed as reduction of tumor volume at 90 mg/kg, iv administered once daily for 5 days with 2 day interval for total 13 doses; type: functional, organism-based; design: dose 90 mg/kg
Outline: (§2)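 COLO205 tumor-bearing mice received iv doses of vehicle or test agent (15, 30 or 90 mg/kg) daily for 5 days, then a 2-day holiday, for 13 doses in total. Groups had 10 mice each. Tumor growth was followed over the dosing period and compared with vehicle.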

COLO 205 [8] = experiment: Antitumor activity against human COLO205 tumor bearing mouse assessed as reduction of tumor volume at 15 mg/kg, iv once daily for 5 days with 2 day interval for total 13 doses; type: functional, organism-based; design: dose 15 mg/kg; outline: as §2
Mus musculus [9] = experiment: Inhibition of HSP90 in human COLO205 tumor bearing nu/nu mouse assessed as reduction of ErbB2 protein level at 30 mg/kg, iv after 24 hrs by ELISA
Mus musculus [10] = experiment: Inhibition of HSP90 in human COLO205 tumor bearing nu/nu mouse assessed as reduction of ErbB2 protein level at 30 mg/kg, […] after 4 hrs by ELISA; type: functional, organism-based; design: dose 30 mg/kg
Outline: (§3)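 COLO205 xenograft mice were given a single dose. Tumors were harvested 4 or 24 h later and tumor lysates assayed by ELISA for Hsp70 or ErbB2 protein levels. Vehicle-dosed mice served as comparison.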

[11] = biological target: T1, Heat shock protein HSP 90-alpha; experiment: Binding affinity to human recombinant Hsp90alpha N-terminal domain by scintillation proximity assay
COLO 205 [12] = experiment: Antitumor activity against human COLO205 tumor bearing mouse assessed as reduction of tumor volume dosed intravenously once daily for 5 days with 2 day interval for total 13 doses; type: functional, organism-based; outline: as §2
Mus musculus [13] = experiment: Inhibition of HSP90 in human COLO205 tumor bearing nu/nu mouse assessed as induction of HSP70 expression at 30 mg/kg, […] after 4 hrs by ELISA; type: functional, organism-based; design: dose 30 mg/kg; outline: as §3
Mus musculus [14] = experiment: Toxicity in human COLO205 tumor bearing nu/nu mouse assessed as body weight change at 15 mg/kg, iv administered once daily for 5 days with 2 day interval for total 13 doses; type: organism-based; design: dose 15 mg/kg, route intravenous; settings: in vivo
Mus musculus [15] = experiment: Toxicity in human COLO205 tumor bearing nu/nu mouse assessed as body weight change at 30 mg/kg, iv administered once daily for 5 days with 2 day interval for total 13 doses; type: organism-based; design: dose 30 mg/kg, route intravenous; settings: in vivo
COLO 205 [16] = experiment: Antitumor activity against human COLO205 tumor bearing mouse assessed as reduction of tumor volume at 30 mg/kg, iv administered once daily for 5 days with 2 day interval for total 13 doses; type: functional, organism-based; design: dose 30 mg/kg; outline: as §2
Mus musculus [17] = experiment: Inhibition of HSP90 in human COLO205 tumor bearing nu/nu mouse assessed as induction of HSP70 expression at 30 mg/kg, […] after 24 hrs by ELISA; type: functional, organism-based; design: dose 30 mg/kg; outline: as §3

Row | SMILES | IC50 (MCF7 [1]) | IC50 (MCF7 [2]) | IC50 (SK-BR-3 [3]) | IC50 (SK-OV-3) | IC50 (SK-BR-3 [4]) | IC50 (HCT-116) | IC50 (NCI-H596) | IC50 [5] | Kd [6] | Activity (COLO 205 [7]) | Activity (COLO 205 [8]) | Activity (Mus musculus [9]) | Activity (Mus musculus [10]) | Kd [11] | Activity (COLO 205 [12]) | Activity (Mus musculus [13]) | Activity (Mus musculus [14]) | Activity (Mus musculus [15]) | Activity (COLO 205 [16]) | Activity (Mus musculus [17])
1 | CO[C@H]1/C=C\C=C(/C)C(=O)NC2=CC(=O)C(NCCN(C)C)=C(C[C@@H](C)C[C@H](OC)[C@H](O)[C@@H](C)/C=C(\C)[C@@H]1OC(N)=O)C2=O [ALVESPIMYCIN] | 862 nM | 71 nM | 230 nM | 122 nM | 58 nM | 57 nM | 1100 nM | 1600 nM | – | – | – | – | – | – | – | – | – | – | – | –
2 | CO[C@H]1C[C@H](C)Cc2cccc(c2)NC(=O)/C(C)=C/CC[C@H](OC)[C@@H](OC(N)=O)/C(C)=C/[C@H](C)[C@H]1O | – | 139 nM | – | 320 nM | 96 nM | 240 nM | 390 nM | 190 nM | 5.4 nM | – | – | – | – | – | – | – | – | – | – | –
3 | C=CCNC1=C2C[C@@H](C)C[C@H](OC)[C@H](O)[C@@H](C)/C=C(\C)[C@H](OC(N)=O)[C@@H](OC)/C=C\C=C(/C)C(=O)NC(=CC1=O)C2=O [TANESPIMYCIN] | 662 nM | 58 nM | 410 nM | 240 nM | 44 nM | 202 nM | 1600 nM | 1500 nM | – | Active | Active | – | – | – | – | – | – | – | – | –
4 | CO[C@H]1/C=C\C=C(/C)C(=O)Nc2cc(Cl)c(O)c(c2O)C[C@@H](C)C[C@H](OC)[C@H](O)[C@@H](C)/C=C(\C)[C@@H]1OC(N)=O | – | 330 nM | – | 350 nM | 394 nM | 422 nM | 710 nM | 443 nM | – | – | – | – | – | – | – | – | – | – | – | –
5 | CO[C@H]1C[C@H](C)Cc2cc(cc(Cl)c2O)NC(=O)/C(C)=C/CC[C@H](OC)[C@@H](OC(N)=O)/C(C)=C/[C@H](C)[C@H]1O | – | – | – | 141 nM | – | 120 nM | – | 89 nM | – | – | Active | Active | Active | 50 nM | Dose-dependent effect | Active | Non-toxic | Non-toxic | Active | Active
6 | CO[C@H]1C[C@H](C)Cc2cc(ccc2O)NC(=O)/C(C)=C/CC[C@H](OC)[C@@H](OC(N)=O)/C(C)=C/[C@H](C)[C@H]1O | – | 610 nM | – | – | 835 nM | 1050 nM | 1200 nM | 420 nM | 0.8 nM | – | – | – | – | – | – | – | – | – | – | –
7 | CO[C@H]1/C=C\C=C(/C)C(=O)Nc2ccc(O)c(c2)C[C@@H](C)C[C@H](OC)[C@H](O)[C@@H](C)/C=C(\C)[C@@H]1OC(N)=O | – | – | – | – | 83 nM | 179 nM | 325 nM | 160 nM | 2.5 nM | – | – | – | – | – | – | – | – | – | – | –
